# Experimental data from ChEMBL document CHEMBL1157190, “Design, synthesis, and anticonvulsant activity of N-phenylamino derivatives of 3,3-dialkyl-pyrrolidine-2,5-diones and hexahydro-isoindole-1,3-diones” (Bioorg Med Chem, 2008).
# The source made the active and inactive calls. No cut-off for these calls is given here.
# Experiments:
# Mus musculus [1] = test: Anticonvulsant activity in ip dosed CF1 albino mouse assessed as inhibition of subcutaneous pentylenetetrazole-induced electrical stimulus at 300 mg/kg after 0.5 hr; type: functional, organism-based; design: dose 300 mg/kg
# Summary of the method: (§1)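 Male CF-1 mice injected intraperitoneally at 30, 100 and 300 mg/kg, suspended in 0.5% methylcellulose/water. MES or subcutaneous pentylenetetrazole challenge at 0.5 and 4 h; selected compounds also at 1 or 2 h.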
# Mus musculus [2] = test: Neurotoxicity in ip dosed CF1 albino mouse after 0.5 hr by rotarod test; type: toxicity, organism-based; settings: in vivo
# Summary of the method: (§2)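 CF-1 mice given 30, 100 or 300 mg/kg ip in 0.5% methylcellulose/water, examined at 0.5 and 4 h. Rotorod test: neurotoxicity is the inability to keep equilibrium on the rod for a given time. Value is the minimum dose giving motor impairment; a dash means none at 300 mg/kg.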
# Mus musculus [3] = test: Anticonvulsant activity in ip dosed CF1 albino mouse assessed as inhibition of maximal electroshock-induced electrical stimulus at 300 mg/kg after 4 hrs; type: functional, organism-based; design: dose 300 mg/kg; summary of the method: as §1
# Mus musculus [4] = test: Anticonvulsant activity in ip dosed CF1 albino mouse assessed as inhibition of subcutaneous pentylenetetrazole-induced electrical stimulus at 300 mg/kg after 4 hrs; type: functional, organism-based; design: dose 300 mg/kg; summary of the method: as §1
# Rattus norvegicus [5] = test: Antiepileptic activity in pilocarpine-induced status prevention in Sprague-Dawley rat assessed as weight change in post first stage 3 seizure at 450 mg/kg after 24 hrs; type: functional
# Summary of the method: (§3)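 Pilocarpine-induced status prevention in rats. Compound given ip at time zero (65 or 450 mg/kg), followed by a challenge dose of pilocarpine. Seizure severity scored on the Racine scale. Average weight change (g, ±SEM) recorded for protected and non-protected rats.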
# Mus musculus [6] = test: Anticonvulsant activity in ip dosed CF1 albino mouse assessed as inhibition of maximal electroshock-induced electrical stimulus at 300 mg/kg after 0.5 hr; type: functional, organism-based; design: dose 300 mg/kg; summary of the method: as §1
# [7] = Lipophilicity, log kw of compound by RP-HPLC; type: physicochemical
# Summary of the method: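 RP-HPLC on a C18 end-capped column at room temperature, with UV detection at 214 nm and uracil as the unretained marker. Capacity factor k = (tr − t0)/t0, from the mean of three measurement sets. log k extrapolated to 100% water (log k = log kw − Sφ) to give log kw.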
# Mus musculus [8] = test: Neurotoxicity in ip dosed CF1 albino mouse at 300 mg/kg after 4 hrs by rotarod test; type: toxicity, organism-based; design: dose 300 mg/kg, route intraperitoneal; settings: in vivo; summary of the method: as §2
# Mus musculus [9] = test: Anticonvulsant activity in ip dosed CF1 albino mouse assessed as inhibition of subcutaneous pentylenetetrazole-induced electrical stimulus after 0.5 hr; type: functional; summary of the method: as §1
# Mus musculus [10] = test: Anticonvulsant activity in ip dosed CF1 albino mouse assessed as inhibition of maximal electroshock-induced electrical stimulus after 1 hr; type: functional; summary of the method: as §1
# Mus musculus [11] = test: Anticonvulsant activity in ip dosed CF1 albino mouse assessed as inhibition of maximal electroshock-induced electrical stimulus after 4 hrs; type: functional; summary of the method: as §1
# Mus musculus [12] = test: Anticonvulsant activity in ip dosed CF1 albino mouse assessed as inhibition of maximal electroshock-induced electrical stimulus after 0.5 hr; type: functional; summary of the method: as §1
# Rattus norvegicus [13] = test: Neurotoxicity in po dosed Sprague-Dawley rat at 50 mg/kg by rotarod test; type: toxicity, organism-based; design: dose 50 mg/kg, route oral; settings: in vivo
# Summary of the method: (§4)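 Male Sprague–Dawley rats dosed orally at 50 mg/kg as a 0.5% methylcellulose/water suspension, four animals per time point. Convulsant given subcutaneously at 0.25, 0.5, 1, 2 and 4 h after dosing; rotorod motor impairment assessed in parallel. Read-out: number of rats of four protected.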
# Rattus norvegicus [14] = test: Anticonvulsant activity in Sprague-Dawley rat assessed as protection against seizure at 30 mg/kg, po after 1 hr by maximal electroshock test; type: functional
# Summary of the method: (§5)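 Male Sprague–Dawley rats; compound suspended in 0.5% methylcellulose/water and given orally at a fixed 30 mg/kg, four rats per time point. MES test run at 0.25, 0.5, 1, 2 and 4 h after dosing, with motor impairment checked in parallel. Read-out: number of rats of four protected.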
# Rattus norvegicus [15] = test: Anticonvulsant activity in Sprague-Dawley rat assessed as protection against seizure at 30 mg/kg, po after 0.25 hr by maximal electroshock test; type: functional; summary of the method: as §5
# Rattus norvegicus [16] = test: Anticonvulsant activity in Sprague-Dawley rat assessed as protection against seizure at 30 mg/kg, po after 0.5 hr by maximal electroshock test; type: functional; summary of the method: as §5
# Rattus norvegicus [17] = test: Anticonvulsant activity in Sprague-Dawley rat assessed as protection against seizure at 30 mg/kg, po after 2 hrs by maximal electroshock test; type: functional; summary of the method: as §5
# Rattus norvegicus [18] = test: Anticonvulsant activity in Sprague-Dawley rat assessed as protection against seizure at 50 mg/kg, po after 4 hrs by subcutaneous pentylenetetrazole test; type: functional; summary of the method: as §4
# Rattus norvegicus [19] = test: Anticonvulsant activity in Sprague-Dawley rat assessed as protection against seizure at 50 mg/kg, po after 1 hr by subcutaneous pentylenetetrazole test; type: functional, organism-based; design: dose 50 mg/kg; summary of the method: as §4
# Rattus norvegicus [20] = test: Anticonvulsant activity in Sprague-Dawley rat assessed as protection against seizure at 50 mg/kg, po after 2 hrs by subcutaneous pentylenetetrazole test; type: functional, organism-based; design: dose 50 mg/kg; summary of the method: as §4
# Rattus norvegicus [21] = test: Anticonvulsant activity in Sprague-Dawley rat assessed as protection against seizure rat at 50 mg/kg, po after 0.25 hr by subcutaneous pentylenetetrazole test; type: functional; summary of the method: as §4
# Rattus norvegicus [22] = test: Anticonvulsant activity in Sprague-Dawley rat assessed as protection against seizure at 30 mg/kg, po after 4 hrs by maximal electroshock test; type: functional; summary of the method: as §5
# Mus musculus [23] = test: Neurotoxicity in ip dosed CF1 albino mouse at 300 mg/kg after 0.5 hr by rotarod test; type: toxicity, organism-based; design: dose 300 mg/kg, route intraperitoneal; settings: in vivo; summary of the method: as §2
# Rattus norvegicus [24] = test: Anticonvulsant activity in Sprague-Dawley rat assessed as protection against seizure at 50 mg/kg, po after 0.5 hr by subcutaneous pentylenetetrazole test; type: functional; summary of the method: as §4
# Mus musculus [25] = test: Anticonvulsant activity in ip dosed CF1 albino mouse assessed as inhibition of subcutaneous pentylenetetrazole-induced electrical stimulus after 4 hrs; type: functional; summary of the method: as §1
# Mus musculus [26] = test: Anticonvulsant activity in ip dosed CF1 albino mouse assessed as inhibition of maximal electroshock-induced electrical stimulus after 2 hrs; type: functional; summary of the method: as §1
# Mus musculus [27] = test: Neurotoxicity in ip dosed CF1 albino mouse after 4 hrs by rotarod test; type: toxicity, organism-based; settings: in vivo; summary of the method: as §2
# Rattus norvegicus [28] = test: Antiepileptic activity in pilocarpine-induced status prevention in Sprague-Dawley rat assessed as weight change in post first stage 3 seizure at 65 mg/kg after 24 hrs; type: functional; summary of the method: as §3
# Rattus norvegicus [29] = species: Rattus norvegicus; test: Protective index, ratio of TD50 for rat by rotarod test to ED50 for rat by MES test; type: functional
# Rattus norvegicus [30] = species: Rattus norvegicus; test: Anticonvulsant activity in rat assessed as inhibition of maximal electroshock-induced electrical stimulus; type: functional
# [31] = Neurotoxicity in po dosed Sprague-Dawley rat after 2 hrs by rotarod test; type: toxicity, organism-based; settings: in vivo
# Rattus norvegicus [32] = test: Anticonvulsant activity in po dosed Sprague-Dawley rat assessed as inhibition of maximal electroshock-induced electrical stimulus after 0.5 hr; type: functional
# Summary of the method: (§6)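 Oral dosing in male Sprague–Dawley rats at the previously estimated time of peak effect. Groups of eight rats received various doses until at least three points fell between 10 and 90% MES protection or minimal neurotoxicity (rotorod). ED50 and TD50 with 95% confidence intervals from regression of the plotted data; protective index = TD50/ED50.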
# [33] = Neurotoxicity in po dosed Sprague-Dawley rat after 0.5 hr by rotarod test; type: toxicity, organism-based; settings: in vivo; summary of the method: as §6
# Rattus norvegicus [34] = species: Rattus norvegicus; test: Protective index, ratio of TD50 for Sprague-Dawley rat by rotarod test to ED50 for Sprague-Dawley rat by MES test after 0.5 hr; type: functional; summary of the method: as §6
Structure (SMILES),Activity (Mus musculus [2]) [mg/kg],Activity (Mus musculus [3]),Activity (Mus musculus [4]),Activity (Mus musculus [6]),log K [7],Activity (Mus musculus [8]),Activity (Mus musculus [9]) [mg/kg],Activity (Mus musculus [11]) [mg/kg],Activity (Mus musculus [12]) [mg/kg],Activity (Rattus norvegicus [14]),Activity (Rattus norvegicus [16]),Activity (Rattus norvegicus [17]),Activity (Rattus norvegicus [18]),Activity (Rattus norvegicus [21]),Activity (Rattus norvegicus [22]),other results
Cc1ccc(NN2C(=O)C3CCCCC3C2=O)cc1 (centres undefined),300,inactive,inactive,inactive,2.028,Not Active,–,–,–,–,–,–,–,–,–,Activity (Mus musculus [1]): inactive; Activity (Rattus norvegicus [5]): 10.2 g
CCC1(CC)CC(=O)N(Nc2ccc(Cl)cc2Cl)C1=O,100,–,inactive,–,2.552,Not Active,100,300,300,–,–,–,–,–,–,Activity (Mus musculus [10]): 100 mg/kg
O=C1C2CCCCC2C(=O)N1Nc1ccccc1 (centres undefined),–,inactive,inactive,–,1.937,Not Active,300,–,300,inactive,25%,inactive,inactive,25%,inactive,Activity (Rattus norvegicus [13]): Non-toxic; Activity (Rattus norvegicus [15]): inactive; Activity (Rattus norvegicus [19]): inactive; Activity (Rattus norvegicus [20]): inactive; Activity (Mus musculus [23]): Not Active; Activity (Rattus norvegicus [24]): inactive
CCC1(C)CC(=O)NC1=O (centres undefined) [ETHOSUXIMIDE],–,inactive,–,inactive,–,Not Active,100,–,–,–,–,–,inactive,inactive,–,Activity (Mus musculus [25]): 300 mg/kg; Activity (Mus musculus [23]): Not Active
CC1(C)CC(=O)N(Nc2ccc(Br)cc2)C1=O,300,–,inactive,–,1.864,Not Active,–,300,300,25%,25%,50%,–,–,50%,Activity (Mus musculus [1]): inactive; Activity (Mus musculus [10]): 100 mg/kg
CCC1(CC)CC(=O)N(Nc2ccc(Cl)cc2)C1=O,300,–,–,inactive,2.314,–,100,300,–,–,–,–,–,–,–,Activity (Mus musculus [25]): 300 mg/kg; Activity (Mus musculus [26]): 100 mg/kg; Activity (Mus musculus [27]): 300 mg/kg
CCCC1(C)CC(=O)N(Nc2ccc(Cl)cc2Cl)C1=O (centres undefined),–,inactive,inactive,inactive,2.647,Not Active,100,–,–,–,–,–,25%,25%,–,Activity (Rattus norvegicus [13]): Non-toxic; Activity (Rattus norvegicus [19]): Active; Activity (Rattus norvegicus [20]): inactive; Activity (Mus musculus [23]): Not Active; Activity (Rattus norvegicus [24]): 50%
CC1(C)CC(=O)N(Nc2cccc(Cl)c2)C1=O,300,inactive,inactive,–,2.071,Not Active,–,–,100,–,–,–,–,–,–,Activity (Mus musculus [1]): inactive; Activity (Rattus norvegicus [28]): 15 g
CCC1(C)CC(=O)N(Nc2ccc(Cl)cc2Cl)C1=O (centres undefined),30,–,–,–,2.334,–,100,300,300,inactive,25%,25%,–,–,inactive,Activity (Mus musculus [10]): 100 mg/kg; Activity (Rattus norvegicus [15]): inactive; Activity (Mus musculus [25]): 300 mg/kg; Activity (Mus musculus [27]): 300 mg/kg
O=C1CC2(CCCC2)C(=O)N1Nc1ccccc1,–,–,–,–,–,–,–,–,–,–,–,–,–,–,–,Ratio TD50/ED50 (Rattus norvegicus [29]): 3.44; ED50 (Rattus norvegicus [30]): 76.3 mg/kg
CCCCC1(C)CC(=O)N(Nc2ccc(Br)cc2)C1=O (centres undefined),300,inactive,inactive,inactive,2.539,Not Active,300,–,–,–,–,–,inactive,inactive,–,Activity (Rattus norvegicus [13]): Non-toxic; Activity (Rattus norvegicus [19]): inactive; Activity (Rattus norvegicus [20]): inactive; Activity (Rattus norvegicus [24]): 25%
O=C1NC(=O)C(c2ccccc2)(c2ccccc2)N1 [PHENYTOIN],100,–,–,–,–,–,30,–,30,inactive,Active,–,–,–,inactive,TD50 at 2 h [31]: > 500 mg/kg; Activity (Mus musculus [27]): 100 mg/kg
CC1(C)CC(=O)N(Nc2ccccc2)C1=O,100,inactive,inactive,–,1.471,Not Active,300,–,300,50%,inactive,inactive,–,–,inactive,ED50 (Rattus norvegicus [32]): 69.9 mg/kg; Activity (Rattus norvegicus [15]): 25%; TD50 at 0.5 h [33]: 500 mg/kg; Ratio TD50/ED50 (Rattus norvegicus [34]): 7.15
